Measurements as given in the M2OR odorant receptor database.

Experiments:
Details in all cases: stereoisomer not certain
[1] = biological target: T1, OR10G2 (Homo sapiens) (UniProt Q8NGC3)
T1 sequence (whole entry): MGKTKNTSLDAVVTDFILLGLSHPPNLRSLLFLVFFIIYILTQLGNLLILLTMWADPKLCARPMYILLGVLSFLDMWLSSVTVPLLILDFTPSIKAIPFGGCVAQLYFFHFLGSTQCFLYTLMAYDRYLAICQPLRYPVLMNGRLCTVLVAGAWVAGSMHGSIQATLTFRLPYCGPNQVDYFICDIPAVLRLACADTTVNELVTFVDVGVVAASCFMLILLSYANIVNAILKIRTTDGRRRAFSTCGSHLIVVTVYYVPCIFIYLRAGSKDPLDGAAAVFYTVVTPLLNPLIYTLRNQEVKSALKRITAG
Procedure, shortened: (§1)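 Whether a receptor–molecule pair is responsive (active) rests on the original authors' judgment that its measured signal was statistically different from baseline. Pairs without that judgment are non-responsive (inactive). Sources used varied assay methods, commonly transient luciferase assays in mammalian cell lines.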

[2] = biological target: T2, OR10G3 (Homo sapiens) (UniProt Q8NGC4)
T2 sequence (whole entry): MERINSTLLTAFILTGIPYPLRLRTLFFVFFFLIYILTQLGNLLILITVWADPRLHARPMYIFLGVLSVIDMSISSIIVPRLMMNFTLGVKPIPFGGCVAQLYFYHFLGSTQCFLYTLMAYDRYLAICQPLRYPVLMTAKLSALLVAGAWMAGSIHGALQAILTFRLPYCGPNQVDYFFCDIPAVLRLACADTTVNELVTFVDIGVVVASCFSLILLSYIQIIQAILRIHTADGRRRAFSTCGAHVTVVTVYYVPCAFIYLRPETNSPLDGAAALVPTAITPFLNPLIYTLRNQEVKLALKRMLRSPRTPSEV
Procedure, shortened: as §1

[3] = biological target: T3, OR10G4 (Homo sapiens) (UniProt Q8NGN3)
T3 sequence (whole entry): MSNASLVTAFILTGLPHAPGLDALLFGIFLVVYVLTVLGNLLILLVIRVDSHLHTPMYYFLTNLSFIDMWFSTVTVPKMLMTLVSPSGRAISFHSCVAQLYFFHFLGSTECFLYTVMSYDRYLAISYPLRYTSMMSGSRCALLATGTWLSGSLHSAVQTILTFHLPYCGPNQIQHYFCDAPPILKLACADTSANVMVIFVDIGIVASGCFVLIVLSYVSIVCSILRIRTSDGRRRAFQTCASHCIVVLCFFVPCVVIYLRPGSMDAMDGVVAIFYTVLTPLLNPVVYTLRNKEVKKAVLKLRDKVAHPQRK
Procedure, shortened: as §1

[4] = biological target: T4, OR10G6 (Homo sapiens) (UniProt Q8NH81)
T4 sequence (whole entry): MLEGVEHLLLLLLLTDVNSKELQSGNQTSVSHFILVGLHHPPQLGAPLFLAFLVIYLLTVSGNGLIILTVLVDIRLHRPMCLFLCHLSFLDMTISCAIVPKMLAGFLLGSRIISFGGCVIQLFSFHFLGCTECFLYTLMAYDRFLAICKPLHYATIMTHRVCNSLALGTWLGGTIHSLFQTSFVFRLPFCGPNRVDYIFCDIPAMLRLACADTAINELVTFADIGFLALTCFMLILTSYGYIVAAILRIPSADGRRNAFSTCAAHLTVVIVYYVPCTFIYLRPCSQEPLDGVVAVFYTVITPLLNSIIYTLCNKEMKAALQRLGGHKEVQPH
Procedure, shortened: as §1

[5] = biological target: T5, OR10G7 (Homo sapiens) (UniProt Q8NGN6)
T5 sequence (whole entry): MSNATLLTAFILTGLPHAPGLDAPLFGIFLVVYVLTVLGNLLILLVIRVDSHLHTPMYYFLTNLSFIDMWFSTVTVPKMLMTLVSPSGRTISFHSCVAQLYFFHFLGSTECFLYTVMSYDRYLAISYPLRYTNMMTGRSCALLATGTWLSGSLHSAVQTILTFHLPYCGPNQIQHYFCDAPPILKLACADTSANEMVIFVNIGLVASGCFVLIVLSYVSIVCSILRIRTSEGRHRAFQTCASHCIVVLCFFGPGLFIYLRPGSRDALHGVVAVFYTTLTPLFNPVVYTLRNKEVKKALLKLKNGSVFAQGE
Procedure, shortened: as §1

[6] = biological target: T6, OR10G8 (Homo sapiens) (UniProt Q8NGN5)
T6 sequence (whole entry): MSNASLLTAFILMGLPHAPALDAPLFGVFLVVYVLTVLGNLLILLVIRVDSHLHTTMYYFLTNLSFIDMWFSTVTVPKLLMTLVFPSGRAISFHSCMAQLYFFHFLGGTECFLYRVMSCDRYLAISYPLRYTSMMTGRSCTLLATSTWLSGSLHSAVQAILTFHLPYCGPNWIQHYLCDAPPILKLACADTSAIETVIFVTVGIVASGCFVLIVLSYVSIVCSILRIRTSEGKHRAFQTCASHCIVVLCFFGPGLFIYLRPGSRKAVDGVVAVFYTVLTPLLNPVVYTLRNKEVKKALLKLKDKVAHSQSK
Procedure, shortened: as §1

[7] = biological target: T7, OR10G9 (Homo sapiens) (UniProt Q8NGN4)
T7 sequence (whole entry): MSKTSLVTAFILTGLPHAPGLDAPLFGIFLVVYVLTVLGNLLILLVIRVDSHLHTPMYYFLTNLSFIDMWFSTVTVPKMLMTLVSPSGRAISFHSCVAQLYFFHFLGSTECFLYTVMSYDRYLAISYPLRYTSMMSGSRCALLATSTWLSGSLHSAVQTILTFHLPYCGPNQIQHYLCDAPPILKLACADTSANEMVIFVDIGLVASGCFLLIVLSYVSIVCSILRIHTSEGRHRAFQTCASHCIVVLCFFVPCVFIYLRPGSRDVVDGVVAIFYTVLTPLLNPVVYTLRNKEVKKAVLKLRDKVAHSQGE
Procedure, shortened: as §1

[8] = biological target: T8, OR10H1 (Homo sapiens) (UniProt Q9Y4A9)
T8 sequence (whole entry): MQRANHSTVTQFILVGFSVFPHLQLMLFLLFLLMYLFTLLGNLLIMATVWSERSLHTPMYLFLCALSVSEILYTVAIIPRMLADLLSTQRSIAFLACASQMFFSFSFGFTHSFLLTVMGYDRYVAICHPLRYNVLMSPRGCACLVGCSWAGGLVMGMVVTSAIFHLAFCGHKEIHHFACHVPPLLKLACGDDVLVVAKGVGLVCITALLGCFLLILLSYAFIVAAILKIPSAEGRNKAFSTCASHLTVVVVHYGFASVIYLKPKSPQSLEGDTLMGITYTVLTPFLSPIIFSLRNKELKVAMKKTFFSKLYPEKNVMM
Procedure, shortened: as §1

[9] = biological target: T9, OR10H2 (Homo sapiens) (UniProt O60403)
T9 sequence (whole entry): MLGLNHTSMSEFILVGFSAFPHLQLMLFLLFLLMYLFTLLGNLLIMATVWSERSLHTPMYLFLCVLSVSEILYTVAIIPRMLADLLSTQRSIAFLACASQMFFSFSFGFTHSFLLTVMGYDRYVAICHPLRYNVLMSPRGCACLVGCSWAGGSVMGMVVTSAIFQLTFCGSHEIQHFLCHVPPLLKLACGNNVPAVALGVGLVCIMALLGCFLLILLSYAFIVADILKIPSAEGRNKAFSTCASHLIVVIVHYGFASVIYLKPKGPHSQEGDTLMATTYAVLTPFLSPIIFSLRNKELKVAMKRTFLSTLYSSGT
Procedure, shortened: as §1

[10] = biological target: T10, OR10H3 (Homo sapiens) (UniProt O60404)
T10 sequence (whole entry): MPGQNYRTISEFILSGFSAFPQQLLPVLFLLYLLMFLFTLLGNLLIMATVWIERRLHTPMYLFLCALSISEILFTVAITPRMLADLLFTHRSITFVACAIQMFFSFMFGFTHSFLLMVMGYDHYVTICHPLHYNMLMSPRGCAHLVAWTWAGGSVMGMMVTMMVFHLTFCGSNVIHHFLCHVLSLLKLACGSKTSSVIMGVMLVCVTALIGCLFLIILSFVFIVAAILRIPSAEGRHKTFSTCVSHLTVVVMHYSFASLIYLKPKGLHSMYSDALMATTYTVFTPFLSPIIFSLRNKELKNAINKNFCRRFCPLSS
Procedure, shortened: as §1

[11] = biological target: T11, OR10H4 (Homo sapiens) (UniProt Q8NGA5)
T11 sequence (whole entry): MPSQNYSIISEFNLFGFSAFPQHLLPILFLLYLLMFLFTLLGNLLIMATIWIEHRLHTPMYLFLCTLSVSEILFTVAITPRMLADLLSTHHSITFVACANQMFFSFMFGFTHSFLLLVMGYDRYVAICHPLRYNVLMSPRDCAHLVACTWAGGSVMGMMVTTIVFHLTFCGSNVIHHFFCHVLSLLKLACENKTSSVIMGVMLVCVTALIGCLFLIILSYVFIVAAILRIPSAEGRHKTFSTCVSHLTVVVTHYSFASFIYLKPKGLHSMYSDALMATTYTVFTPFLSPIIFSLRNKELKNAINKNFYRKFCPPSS
Procedure, shortened: as §1

[12] = biological target: T12, OR10H5 (Homo sapiens) (UniProt Q8NGA6)
T12 sequence (whole entry): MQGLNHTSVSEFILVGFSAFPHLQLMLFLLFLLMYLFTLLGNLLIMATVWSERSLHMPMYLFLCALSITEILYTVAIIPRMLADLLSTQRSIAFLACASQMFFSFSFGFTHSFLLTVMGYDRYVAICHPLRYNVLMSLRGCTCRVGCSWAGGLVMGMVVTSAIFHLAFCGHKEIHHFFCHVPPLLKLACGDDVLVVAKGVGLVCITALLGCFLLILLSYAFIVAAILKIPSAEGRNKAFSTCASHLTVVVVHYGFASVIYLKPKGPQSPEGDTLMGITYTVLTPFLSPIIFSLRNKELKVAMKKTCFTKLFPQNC
Procedure, shortened: as §1

[13] = biological target: T13, OR10J3 (Homo sapiens) (UniProt Q5JRS4)
T13 sequence (whole entry): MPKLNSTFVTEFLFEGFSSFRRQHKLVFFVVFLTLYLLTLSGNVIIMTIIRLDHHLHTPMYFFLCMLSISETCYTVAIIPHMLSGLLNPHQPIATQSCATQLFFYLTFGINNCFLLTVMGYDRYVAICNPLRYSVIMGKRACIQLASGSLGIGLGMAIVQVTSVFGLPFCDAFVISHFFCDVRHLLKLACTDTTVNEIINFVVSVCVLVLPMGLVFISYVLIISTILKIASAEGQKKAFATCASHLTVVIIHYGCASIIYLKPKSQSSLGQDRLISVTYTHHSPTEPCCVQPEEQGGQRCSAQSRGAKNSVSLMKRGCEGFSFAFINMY
Procedure, shortened: as §1

[14] = biological target: OR10J4 (Homo sapiens) (UniProt P0C629)
Procedure, shortened: as §1

[15] = biological target: T14, OR10J5 (Homo sapiens) (UniProt Q8NHC4)
T14 sequence (whole entry): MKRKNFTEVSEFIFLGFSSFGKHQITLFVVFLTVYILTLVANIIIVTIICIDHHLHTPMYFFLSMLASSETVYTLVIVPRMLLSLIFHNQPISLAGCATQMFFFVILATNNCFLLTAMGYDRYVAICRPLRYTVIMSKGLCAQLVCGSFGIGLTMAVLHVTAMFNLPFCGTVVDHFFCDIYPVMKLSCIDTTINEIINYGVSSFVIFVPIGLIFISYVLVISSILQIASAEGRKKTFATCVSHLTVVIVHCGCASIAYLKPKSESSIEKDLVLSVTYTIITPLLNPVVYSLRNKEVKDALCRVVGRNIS
Procedure, shortened: as §1

[16] = biological target: T15, OR10K1 (Homo sapiens) (UniProt Q8NGX5)
T15 sequence (whole entry): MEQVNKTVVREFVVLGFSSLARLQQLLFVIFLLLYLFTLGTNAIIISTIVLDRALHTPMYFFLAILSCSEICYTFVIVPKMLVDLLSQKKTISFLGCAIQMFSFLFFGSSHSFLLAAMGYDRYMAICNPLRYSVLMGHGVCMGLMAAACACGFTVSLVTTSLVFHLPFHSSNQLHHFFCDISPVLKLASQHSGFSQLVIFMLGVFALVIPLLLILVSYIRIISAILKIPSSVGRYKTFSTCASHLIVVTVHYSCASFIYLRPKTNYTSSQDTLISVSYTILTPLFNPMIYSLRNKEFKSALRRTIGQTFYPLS
Procedure, shortened: as §1

[17] = biological target: T16, OR10K2 (Homo sapiens) (UniProt Q6IF99)
T16 sequence (whole entry): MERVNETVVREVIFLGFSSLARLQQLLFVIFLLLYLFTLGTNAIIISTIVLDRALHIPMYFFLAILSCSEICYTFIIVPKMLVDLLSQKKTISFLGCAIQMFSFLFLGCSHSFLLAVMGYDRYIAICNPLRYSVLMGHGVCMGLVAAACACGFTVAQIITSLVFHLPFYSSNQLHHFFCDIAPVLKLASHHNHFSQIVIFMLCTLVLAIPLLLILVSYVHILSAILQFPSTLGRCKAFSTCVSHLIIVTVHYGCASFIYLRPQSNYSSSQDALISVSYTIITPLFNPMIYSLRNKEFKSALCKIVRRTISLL
Procedure, shortened: as §1

[18] = biological target: T17, OR10P1 (Homo sapiens) (UniProt Q8NGE3)
T17 sequence (whole entry): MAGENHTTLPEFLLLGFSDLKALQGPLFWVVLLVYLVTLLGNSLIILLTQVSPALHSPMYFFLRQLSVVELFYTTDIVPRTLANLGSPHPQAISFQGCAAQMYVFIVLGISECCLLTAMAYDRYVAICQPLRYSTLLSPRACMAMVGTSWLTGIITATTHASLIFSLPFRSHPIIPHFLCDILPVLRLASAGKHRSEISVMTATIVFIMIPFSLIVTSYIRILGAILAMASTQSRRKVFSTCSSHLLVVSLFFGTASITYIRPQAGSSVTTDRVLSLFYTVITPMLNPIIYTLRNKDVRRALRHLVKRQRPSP
Procedure, shortened: as §1

[19] = biological target: T18, OR10Q1 (Homo sapiens) (UniProt Q8NGQ4)
T18 sequence (whole entry): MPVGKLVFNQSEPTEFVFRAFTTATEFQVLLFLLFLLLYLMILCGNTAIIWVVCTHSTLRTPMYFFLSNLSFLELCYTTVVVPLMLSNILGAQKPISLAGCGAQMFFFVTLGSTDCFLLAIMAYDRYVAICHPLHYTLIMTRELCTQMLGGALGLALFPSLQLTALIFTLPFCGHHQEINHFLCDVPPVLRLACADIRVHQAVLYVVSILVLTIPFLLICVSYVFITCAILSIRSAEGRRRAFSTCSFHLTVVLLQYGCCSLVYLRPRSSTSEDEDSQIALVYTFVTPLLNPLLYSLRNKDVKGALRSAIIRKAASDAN
Procedure, shortened: as §1

Measured: odorant receptor agonist call

Sequence of OR10J4 (Homo sapiens) (P0C629 whole entry F198I): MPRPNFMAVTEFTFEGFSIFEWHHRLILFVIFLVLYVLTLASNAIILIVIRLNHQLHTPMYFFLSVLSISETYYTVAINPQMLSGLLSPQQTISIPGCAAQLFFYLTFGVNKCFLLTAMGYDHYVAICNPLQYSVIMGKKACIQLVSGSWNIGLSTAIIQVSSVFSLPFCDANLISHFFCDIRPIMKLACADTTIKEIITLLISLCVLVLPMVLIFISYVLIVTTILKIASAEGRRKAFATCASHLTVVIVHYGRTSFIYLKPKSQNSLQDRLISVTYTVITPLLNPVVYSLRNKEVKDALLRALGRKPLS

CC(=O)c1c(C)c([N+](=O)[O-])c(C(C)(C)C)c([N+](=O)[O-])c1C
inactive: all assays above

CCCCC(=O)CC
inactive: [15]
